In ChEMBL document CHEMBL1146344, “Design, synthesis, and evaluation of 2-aryl-3-heteroaryl-1,3-thiazolidin-4-ones as anti-HIV agents” (Bioorg Med Chem, 2007):

Legend:
[1] = Cytotoxicity against MT4 cells; type: cell-based; settings: human
Outline: (§1)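 Mock-infected MT-4 or CEM cultures exposed to compound dilutions at 37 °C, with incubation times as in the antiviral runs. Viable cell number determined. Means of at least two separate experiments.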

[2] = Cytotoxicity against CEM cells; type: cell-based; settings: human, CEM (CCRF-CEM) cells; outline: as §1

Fc1cccc(F)c1C1SCc2nc3ccccc3n21 (configuration not stated) [THIAZOLOBENZIMIDAZOLE]
CC50 [1]: 19.2 µM | CC50 [2]: 50 µM
